ChEMBL document CHEMBL1150418, “Discovery of potent furan piperazine sodium channel blockers for treatment of neuropathic pain” (Bioorg Med Chem, 2008)

Columns and labels:
[1] = molecular target: T1, Sodium channel protein type 10 subunit alpha (Homo sapiens, UniProt Q9Y5Y9); assay: Inhibition of human recombinant Nav1.8 channel expressed in HEK293 cells at 0.1 uM by whole cell voltage clamp technique; assay type: cell-based
Outline: (§1)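 HEK293 cells stably expressing recombinant human sodium channels, grown in high-glucose DMEM, 10% FBS, 2 mM sodium pyruvate, G418. Whole-cell voltage clamp; pipettes 0.8–2.5 MΩ; internal (mM) 135 CsF, 10 CsCl, 5 EGTA, 5 NaCl, 10 HEPES, pH 7.3 with CsOH. Holding pre-pulse set at midpoint of steady-state inactivation for each subtype.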
Target sequence in this assay (Q9Y5Y9 whole entry, looked up): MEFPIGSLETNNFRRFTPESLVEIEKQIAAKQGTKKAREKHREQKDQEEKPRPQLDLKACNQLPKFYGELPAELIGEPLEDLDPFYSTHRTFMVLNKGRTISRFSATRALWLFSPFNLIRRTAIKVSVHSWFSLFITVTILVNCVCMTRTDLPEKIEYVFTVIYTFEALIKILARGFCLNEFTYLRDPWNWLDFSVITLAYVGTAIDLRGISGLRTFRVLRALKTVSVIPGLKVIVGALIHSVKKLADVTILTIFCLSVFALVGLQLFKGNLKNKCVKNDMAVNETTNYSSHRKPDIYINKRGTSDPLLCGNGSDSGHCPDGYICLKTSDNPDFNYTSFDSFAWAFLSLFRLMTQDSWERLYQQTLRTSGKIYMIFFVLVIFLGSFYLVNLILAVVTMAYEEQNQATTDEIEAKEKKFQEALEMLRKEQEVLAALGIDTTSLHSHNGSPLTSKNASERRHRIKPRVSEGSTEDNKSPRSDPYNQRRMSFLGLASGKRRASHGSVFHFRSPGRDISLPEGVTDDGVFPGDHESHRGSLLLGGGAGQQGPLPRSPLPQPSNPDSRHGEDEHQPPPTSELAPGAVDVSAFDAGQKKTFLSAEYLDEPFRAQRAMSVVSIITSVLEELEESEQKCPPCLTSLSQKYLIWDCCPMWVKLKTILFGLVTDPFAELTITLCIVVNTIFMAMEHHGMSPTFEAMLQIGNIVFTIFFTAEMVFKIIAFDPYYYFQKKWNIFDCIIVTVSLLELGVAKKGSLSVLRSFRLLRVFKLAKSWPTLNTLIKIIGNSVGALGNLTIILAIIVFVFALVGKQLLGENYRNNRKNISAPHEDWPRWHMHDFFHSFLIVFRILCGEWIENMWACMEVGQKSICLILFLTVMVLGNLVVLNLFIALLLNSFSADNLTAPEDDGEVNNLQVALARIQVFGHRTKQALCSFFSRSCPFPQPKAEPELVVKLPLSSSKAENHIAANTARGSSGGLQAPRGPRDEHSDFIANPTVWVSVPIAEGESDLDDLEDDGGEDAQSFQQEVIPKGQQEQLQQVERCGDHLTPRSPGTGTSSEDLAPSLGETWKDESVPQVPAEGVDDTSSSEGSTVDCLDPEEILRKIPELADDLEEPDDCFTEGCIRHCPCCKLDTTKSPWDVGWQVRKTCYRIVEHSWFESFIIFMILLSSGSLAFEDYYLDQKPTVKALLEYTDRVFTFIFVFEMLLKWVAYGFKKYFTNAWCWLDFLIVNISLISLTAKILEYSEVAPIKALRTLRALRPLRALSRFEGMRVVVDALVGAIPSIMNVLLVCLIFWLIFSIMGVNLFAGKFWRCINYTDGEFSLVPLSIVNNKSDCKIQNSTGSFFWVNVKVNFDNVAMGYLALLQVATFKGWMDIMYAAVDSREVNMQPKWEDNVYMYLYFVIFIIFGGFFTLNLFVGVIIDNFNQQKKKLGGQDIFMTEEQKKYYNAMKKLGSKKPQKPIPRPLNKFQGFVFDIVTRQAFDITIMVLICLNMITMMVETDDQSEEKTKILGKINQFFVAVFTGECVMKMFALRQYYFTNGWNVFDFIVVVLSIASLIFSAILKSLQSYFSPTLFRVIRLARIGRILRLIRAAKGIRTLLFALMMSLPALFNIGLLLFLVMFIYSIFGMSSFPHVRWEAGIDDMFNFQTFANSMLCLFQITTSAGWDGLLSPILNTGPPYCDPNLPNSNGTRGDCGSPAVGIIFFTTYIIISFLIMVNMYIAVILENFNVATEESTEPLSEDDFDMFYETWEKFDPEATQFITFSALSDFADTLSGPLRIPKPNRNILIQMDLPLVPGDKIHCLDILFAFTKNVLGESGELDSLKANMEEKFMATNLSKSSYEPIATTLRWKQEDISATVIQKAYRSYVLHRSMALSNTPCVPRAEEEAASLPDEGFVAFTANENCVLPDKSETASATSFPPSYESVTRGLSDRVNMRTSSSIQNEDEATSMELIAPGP

[2] = molecular target: T1, Sodium channel protein type 10 subunit alpha; assay: Inhibition of human recombinant Nav1.8 channel expressed in HEK293 cells at 0.3 uM by whole cell voltage clamp technique; assay type: cell-based; outline: as §1
Target sequence in this assay (Q9Y5Y9 whole entry, looked up): as above

[3] = molecular target: T1, Sodium channel protein type 10 subunit alpha; assay: Inhibition of human recombinant Nav1.8 channel expressed in HEK293 cells at 1 uM by whole cell voltage clamp technique; assay type: cell-based; outline: as §1
Target sequence in this assay (Q9Y5Y9 whole entry, looked up): as above

[4] = Cmax in Sprague-Dawley rat at 10 mg/kg, po; assay type: ADME, organism-based; set-up: dose 10 mg/kg, route oral; conditions: in vivo
Outline: (§2)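 Rat pharmacokinetics after administration at 10 mg/kg in 10% DMSO/PEG400.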

[5] = Oral bioavailability in Sprague-Dawley rat at 10 mg/kg; assay type: ADME, organism-based; conditions: in vivo; outline: as §2
Rattus norvegicus [6] = assay: Analgesic activity in po dosed Sprague-Dawley rat assessed as attenuation of mechanical allodynia in chung model of neuropathic pain; assay type: functional
[7] = Volume of distribution at steady state in Sprague-Dawley rat at 10 mg/kg; assay type: ADME, organism-based; set-up: dose 10 mg/kg; conditions: in vivo, read-out: Vdss; outline: as §2
Rattus norvegicus [8] = assay: Analgesic activity in po dosed Sprague-Dawley rat by rotarod test; assay type: functional
Outline: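 Accelerating rotorod: after 30-min acclimation, rats placed on 9-cm rod ramping 0–20 rpm over 60 s; latency to fall recorded, maximum 60 s; three training sessions per rat. Groups of at least six rats; mean ± SEM.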

[9] = molecular target: Sodium channel protein type 5 subunit alpha (Homo sapiens, UniProt Q14524); assay: Inhibition of human recombinant Nav1.5 channel expressed in HEK293 cells by whole cell voltage clamp technique; assay type: cell-based
Chain of Sodium channel protein type 5 subunit alpha (Q14524 whole entry): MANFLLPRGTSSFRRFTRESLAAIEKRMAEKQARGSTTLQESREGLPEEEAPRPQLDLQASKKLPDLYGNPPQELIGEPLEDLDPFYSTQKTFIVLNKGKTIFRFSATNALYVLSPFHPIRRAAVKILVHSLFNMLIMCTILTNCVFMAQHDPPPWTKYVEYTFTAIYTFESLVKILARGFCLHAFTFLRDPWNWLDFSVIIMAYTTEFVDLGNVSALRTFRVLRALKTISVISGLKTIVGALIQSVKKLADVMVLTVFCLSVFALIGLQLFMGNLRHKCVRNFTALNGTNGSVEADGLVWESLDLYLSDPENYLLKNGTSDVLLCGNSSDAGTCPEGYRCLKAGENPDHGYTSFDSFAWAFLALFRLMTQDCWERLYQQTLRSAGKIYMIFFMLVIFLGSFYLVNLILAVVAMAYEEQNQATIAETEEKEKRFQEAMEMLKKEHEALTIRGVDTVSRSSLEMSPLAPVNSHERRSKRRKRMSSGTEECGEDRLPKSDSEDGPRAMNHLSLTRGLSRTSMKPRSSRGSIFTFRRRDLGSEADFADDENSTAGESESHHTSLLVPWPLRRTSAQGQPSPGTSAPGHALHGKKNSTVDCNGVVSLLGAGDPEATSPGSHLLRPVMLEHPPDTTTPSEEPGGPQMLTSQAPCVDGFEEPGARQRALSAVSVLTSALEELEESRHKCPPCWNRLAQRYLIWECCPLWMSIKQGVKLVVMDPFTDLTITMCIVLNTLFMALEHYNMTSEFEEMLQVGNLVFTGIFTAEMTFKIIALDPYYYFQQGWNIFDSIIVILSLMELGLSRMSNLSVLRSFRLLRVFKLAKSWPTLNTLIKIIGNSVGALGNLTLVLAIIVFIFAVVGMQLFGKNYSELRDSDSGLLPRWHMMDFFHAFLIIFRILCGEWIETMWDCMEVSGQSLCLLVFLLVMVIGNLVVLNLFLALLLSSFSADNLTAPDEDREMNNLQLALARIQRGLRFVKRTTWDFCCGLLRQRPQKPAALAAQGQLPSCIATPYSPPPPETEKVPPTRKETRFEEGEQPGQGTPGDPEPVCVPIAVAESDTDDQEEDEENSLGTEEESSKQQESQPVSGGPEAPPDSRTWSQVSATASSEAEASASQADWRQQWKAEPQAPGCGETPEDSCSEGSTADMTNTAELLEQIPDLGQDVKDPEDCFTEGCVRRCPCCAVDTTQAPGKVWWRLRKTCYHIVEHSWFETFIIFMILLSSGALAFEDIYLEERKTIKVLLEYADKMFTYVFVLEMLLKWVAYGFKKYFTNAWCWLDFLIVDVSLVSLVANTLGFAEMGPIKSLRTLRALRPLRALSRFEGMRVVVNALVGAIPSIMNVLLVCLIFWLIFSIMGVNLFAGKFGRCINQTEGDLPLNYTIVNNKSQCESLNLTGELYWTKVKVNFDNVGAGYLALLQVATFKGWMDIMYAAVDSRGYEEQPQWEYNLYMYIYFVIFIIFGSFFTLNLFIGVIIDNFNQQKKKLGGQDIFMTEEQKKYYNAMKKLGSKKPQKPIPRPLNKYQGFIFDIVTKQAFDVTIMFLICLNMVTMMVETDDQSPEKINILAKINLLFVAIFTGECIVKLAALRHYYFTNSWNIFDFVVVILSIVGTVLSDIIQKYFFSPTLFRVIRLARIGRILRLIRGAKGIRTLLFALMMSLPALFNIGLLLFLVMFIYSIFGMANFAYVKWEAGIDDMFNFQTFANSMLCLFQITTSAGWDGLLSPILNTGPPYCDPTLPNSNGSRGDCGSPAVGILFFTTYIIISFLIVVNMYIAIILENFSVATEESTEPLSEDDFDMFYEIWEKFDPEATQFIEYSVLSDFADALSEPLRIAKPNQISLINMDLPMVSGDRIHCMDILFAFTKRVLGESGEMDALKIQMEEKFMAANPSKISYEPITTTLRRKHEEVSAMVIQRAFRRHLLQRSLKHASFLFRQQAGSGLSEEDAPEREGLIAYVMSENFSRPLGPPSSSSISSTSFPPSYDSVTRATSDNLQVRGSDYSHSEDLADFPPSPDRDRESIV
Outline: (§3)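 HEK293 cells stably expressing recombinant human sodium channels, grown in high-glucose DMEM, 10% FBS, 2 mM sodium pyruvate, G418. Holding pre-pulse set at midpoint of steady-state inactivation for each subtype.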

[10] = molecular target: Sodium channel protein type 10 subunit alpha (Rattus norvegicus, UniProt Q62968); assay: Blockade of Nav1.8 channel in rat dorsal root ganglion neurons assessed as inhibition of TTX-R current by whole cell patch clamp technique; assay type: tissue-based
Outline: (§4)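 Whole-cell voltage clamp of TTX-resistant currents in dissociated rat DRG neurons. Pipette (mM): CsF 135, NaCl 5, CsCl 10, EGTA 5, HEPES 10, pH 7.2. Bath (mM): NaCl 22, choline Cl 110, CaCl2 1.8, MgCl2 0.8, HEPES 10, glucose 5, pH 7.4. Inactivated-state protocol with pre-pulse at V1/2 (−40 mV). Mean ± SEM of two to six determinations.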

[11] = molecular target: Sodium channel protein type 2 subunit alpha (Homo sapiens, UniProt Q99250); assay: Inhibition of human recombinant Nav1.2 channel expressed in HEK293 cells by whole cell voltage clamp technique; assay type: cell-based; outline: as §3
Rattus norvegicus [12] = assay: Effect on locomotor activity in po dosed Sprague-Dawley rat; assay type: functional
Outline: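 Open-field locomotor activity recorded with photobeam activity monitors during the light cycle; groups of at least six rats, mean ± SEM.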

[13] = Plasma clearance in Sprague-Dawley rat at 10 mg/kg; assay type: ADME, organism-based; set-up: dose 10 mg/kg; outline: as §2
[14] = molecular target: T2, 5-hydroxytryptamine receptor 1A (Homo sapiens) (UniProt P08908); assay: Binding affinity to 5HT1A receptor at 10 uM
T2 sequence (whole entry): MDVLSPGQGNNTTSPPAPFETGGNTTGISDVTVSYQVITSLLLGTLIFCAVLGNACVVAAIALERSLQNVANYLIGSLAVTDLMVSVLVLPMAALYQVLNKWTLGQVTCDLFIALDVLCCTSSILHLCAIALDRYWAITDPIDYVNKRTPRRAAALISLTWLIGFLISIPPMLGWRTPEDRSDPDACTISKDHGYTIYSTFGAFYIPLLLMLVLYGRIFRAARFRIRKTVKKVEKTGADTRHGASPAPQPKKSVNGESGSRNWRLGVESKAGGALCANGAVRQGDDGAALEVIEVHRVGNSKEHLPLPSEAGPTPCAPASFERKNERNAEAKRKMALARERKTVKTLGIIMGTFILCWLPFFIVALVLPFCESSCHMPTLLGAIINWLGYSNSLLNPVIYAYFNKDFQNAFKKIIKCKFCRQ

[15] = molecular target: T1, Sodium channel protein type 10 subunit alpha; assay: Inhibition of human recombinant Nav1.8 channel expressed in HEK293 cells by whole cell voltage clamp technique; assay type: cell-based; outline: as §1
Target sequence in this assay (Q9Y5Y9 whole entry): as the sequence (Q9Y5Y9 whole entry, looked up) above

[16] = molecular target: 5-hydroxytryptamine receptor 1B (Homo sapiens) (UniProt P28222); assay: Binding affinity to 5HT1B receptor at 10 uM
Chain of 5-hydroxytryptamine receptor 1B (Homo sapiens) (P28222 whole entry): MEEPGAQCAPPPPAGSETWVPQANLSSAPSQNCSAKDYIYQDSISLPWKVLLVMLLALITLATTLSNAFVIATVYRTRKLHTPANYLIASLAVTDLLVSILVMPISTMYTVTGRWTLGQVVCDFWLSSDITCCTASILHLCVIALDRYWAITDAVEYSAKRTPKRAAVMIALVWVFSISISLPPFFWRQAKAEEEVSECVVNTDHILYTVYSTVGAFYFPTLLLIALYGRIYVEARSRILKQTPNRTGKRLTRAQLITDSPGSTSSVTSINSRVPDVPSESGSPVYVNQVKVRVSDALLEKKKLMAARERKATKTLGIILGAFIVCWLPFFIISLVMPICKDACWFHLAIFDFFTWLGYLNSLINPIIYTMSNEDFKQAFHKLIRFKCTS

[17] = molecular target: Sodium channel protein type 10 subunit alpha (Rattus norvegicus) (UniProt Q62968); assay: Blockade of Nav1.8 channel in rat dorsal root ganglion neurons assessed as inhibition of TTX-R current at 0.3 uM by whole cell patch clamp technique; assay type: tissue-based; outline: as §4
Rattus norvegicus [18] = assay: Analgesic activity in po dosed Sprague-Dawley rat by edge test; assay type: functional
Outline: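 Balance test: rats placed on 0.5-cm-thick edges of a 40 × 40 × 36 cm plexiglass box, must pull up onto the edge and avoid falling; cut-off 2 min. Groups of at least six rats.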

[19] = Ratio of drug level in brain to plasma in Sprague-Dawley rat; assay type: ADME; conditions: for Kp: Sprague-Dawley, brain and plasma
[20] = molecular target: Sodium channel protein type 10 subunit alpha (Mus musculus, UniProt Q6QIY3); assay: Inhibition of mouse recombinant Nav1.8 channel expressed in HEK293 cells by isotopic efflux assay; assay type: cell-based
[21] = molecular target: Sodium channel protein type 10 subunit alpha (Rattus norvegicus) (UniProt Q62968); assay: Blockade of Nav1.8 channel in rat dorsal root ganglion neurons assessed as inhibition of TTX-R current at 10 uM by whole cell patch clamp technique; assay type: tissue-based; outline: as §4
[22] = molecular target: Sodium channel protein type 10 subunit alpha (Rattus norvegicus) (UniProt Q62968); assay: Blockade of Nav1.8 channel in rat dorsal root ganglion neurons assessed as inhibition of TTX-R current at 1 uM by whole cell patch clamp technique; assay type: tissue-based; outline: as §4
[23] = molecular target: Sodium channel protein type 10 subunit alpha (Rattus norvegicus) (UniProt Q62968); assay: Blockade of Nav1.8 channel in rat dorsal root ganglion neurons assessed as inhibition of TTX-R current at 0.1 uM by whole cell patch clamp technique; assay type: tissue-based; outline: as §4
Rattus norvegicus [24] = assay: Effect on locomotor activity in ip dosed Sprague-Dawley rat
Rattus norvegicus [25] = assay: Analgesic activity in ip dosed Sprague-Dawley rat assessed as attenuation of mechanical allodynia in chung model of neuropathic pain
Rattus norvegicus [26] = assay: Analgesic activity in ip dosed Sprague-Dawley rat by rotarod test
[27] = molecular target: Sodium channel protein type 10 subunit alpha (Rattus norvegicus) (UniProt Q62968); assay: Blockade of Nav1.8 channel in rat dorsal root ganglion neurons assessed as inhibition of TTX-R current at 3 uM by whole cell patch clamp technique; assay type: tissue-based; outline: as §4
[28] = molecular target: T1, Sodium channel protein type 10 subunit alpha; assay: Inhibition of human recombinant Nav1.8 channel expressed in HEK293 cells at 0.03 uM by whole cell voltage clamp technique; assay type: cell-based; outline: as §1
Target sequence in this assay (Q9Y5Y9 whole entry, looked up): as the sequence (Q9Y5Y9 whole entry, looked up) above

O=C(c1ccc(-c2ccc(OC(F)(F)F)cc2)o1)N1CCN(C2CCCCC2)CC1
inhibition [1]: 42% | inhibition [2]: 89%

CN(C)c1ccc(-c2ccc(C(=O)N3CCN(C4CCCCC4)CC3)o2)cc1
inhibition [3]: 65%

O=C(c1ccc(-c2cccc(Cl)c2)o1)N1CCN(C2CCCCC2)CC1
inhibition [3]: 80% | inhibition [1]: 22%

O=C(c1ccc(-c2ccc(Cl)cc2)o1)N1CCNCC1
Cmax [4]: 130 ng/mL | bioavailability [5]: 42% | ED50 (Rattus norvegicus [6]): 24 µmol/kg | Vd [7]: 24 L/kg | ED50 (Rattus norvegicus [8]): > 300 µmol/kg | IC50 [9]: 4.6 µM | IC50 [10]: 0.43 µM | IC50 [11]: 1.1 µM | ED50 (Rattus norvegicus [12]): > 300 µmol/kg | clearance [13]: 350 mL/min/kg | Activity [14]: 60% | IC50 [15]: 0.28 µM | inhibition [2]: 55% | Activity [16]: 86% | inhibition [17]: 41% | ED50 (Rattus norvegicus [18]): > 300 µmol/kg | Kp [19]: 9 | IC50 [20]: 2.9 µM

CC(C)(C)c1ccc(-c2ccc(C(=O)N3CCNCC3)o2)cc1
inhibition [3]: 85% | inhibition [21]: 86% | inhibition [1]: 44%

O=C(NCCCN1CCCCC1)c1ccc(-c2ccc(Cl)cc2)o1
inhibition [17]: 52% | IC50 [20]: 1.6 µM

CN1CCC(NC(=O)c2ccc(-c3ccc(Cl)cc3)o2)CC1
inhibition [17]: 51% | IC50 [20]: 1.9 µM

O=C(c1ccc(-c2ccc(Cl)cc2Cl)o1)N1CCN(C2CCCCC2)CC1
inhibition [2]: 12%

CN1CCN(C(=O)c2ccc(-c3ccc(Oc4ccccc4)cc3)o2)CC1
inhibition [22]: 90% | inhibition [23]: 55% | inhibition [1]: 35% | inhibition [2]: 87%

O=C(c1ccc(-c2ccc(Oc3ccccc3)cc2)o1)N1CCNCC1
inhibition [22]: 56% | inhibition [3]: 93% | inhibition [1]: 39%

O=C(c1ccc(-c2ccc(Cl)cc2)o1)N1CCN(C2CCCCC2)CC1
Cmax [4]: 470 ng/mL | bioavailability [5]: 48% | ED50 (Rattus norvegicus [6]): 37 µmol/kg | Vd [7]: 7.8 L/kg | ED50 (Rattus norvegicus [8]): > 300 µmol/kg | IC50 [9]: 2.3 µM | IC50 [10]: 0.39 µM | IC50 [11]: 0.35 µM | ED50 (Rattus norvegicus [12]): > 300 µmol/kg | clearance [13]: 45 mL/min/kg | IC50 [15]: 0.3 µM | inhibition [2]: 58% | inhibition [17]: 50% | ED50 (Rattus norvegicus [18]): > 300 µmol/kg | Kp [19]: 9 | IC50 [20]: 1 µM

O=C(c1ccc(-c2ccc(Cl)cc2)o1)N1CCOCC1
IC50 [20]: 32 µM

Cc1cccc(C)c1OCC(C)N (centres undefined) [MEXILETINE]
ED50 (Rattus norvegicus [24]): 45 µmol/kg | ED50 (Rattus norvegicus [25]): 102 µmol/kg | ED50 (Rattus norvegicus [26]): > 140 µmol/kg | IC50 [10]: 31 µM | IC50 [11]: 2.9 µM | IC50 [15]: 56 µM | Kp [19]: 1.4

CN1CCN(C(=O)c2ccc(-c3ccc(Cl)cc3)o2)CC1
inhibition [27]: 31% | IC50 [20]: 9.9 µM

O=C(NCCN1CCCCC1)c1ccc(-c2ccc(Cl)cc2)o1
inhibition [1]: 29% | inhibition [17]: 59% | IC50 [20]: 0.9 µM

C[C@@H](NC(=O)c1ccc(-c2ccc(Cl)cc2)o1)C(=O)N1CCN(CCCOc2ccc(C(=O)C3CC3)cc2)CC1
IC50 [15]: 1 µM

Nc1nnc(-c2cccc(Cl)c2Cl)c(N)n1 [LAMOTRIGINE]
Cmax [4]: 3500 ng/mL | bioavailability [5]: 79% | ED50 (Rattus norvegicus [6]): 47 µmol/kg | Vd [7]: 0.98 L/kg | ED50 (Rattus norvegicus [8]): > 390 µmol/kg | IC50 [9]: 62 µM | IC50 [10]: 25 µM | IC50 [11]: 10 µM | ED50 (Rattus norvegicus [12]): > 390 µmol/kg | clearance [13]: 1 mL/min/kg | IC50 [15]: 96 µM | ED50 (Rattus norvegicus [18]): > 390 µmol/kg | Ratio ([19]; brain): 26

O=C(c1ccc(-c2ccc(Cl)cc2)o1)N1CCN(c2cccc(C(F)(F)F)c2)CC1
IC50 [20]: 14 µM

O=C(c1ccc(-c2ccc(Oc3ccccc3)cc2)o1)N1CCN(C2CCCCC2)CC1
inhibition [22]: 67% | inhibition [28]: 68% | inhibition [2]: 93%

CN(C)CC(C)(C)CNC(=O)c1ccc(-c2ccc(Cl)cc2)o1
inhibition [17]: 65% | IC50 [20]: 2.4 µM

CN1CCN(C(=O)c2ccc(-c3ccc(C(C)(C)C)cc3)o2)CC1
inhibition [22]: 55% | inhibition [2]: 32%
